Assay results from ChEMBL document CHEMBL1140384, “Synthesis and structure-activity relationships of suramin-derived P2Y11 receptor antagonists with nanomolar potency” (J Med Chem, 2005).

What was measured:
P2Y purinoceptor 2 [1] = biological target: T1, P2Y purinoceptor 2 (Homo sapiens, UniProt P41231); test: Inhibitory concentration against P2Y2 receptor expressed in 1321N1 astrocytoma Cells; (n=3)
P2X purinoceptor 1 = P2X purinoceptor 1 (Rattus norvegicus, UniProt P47824); test: Inhibitory concentration against rat P2X purinoceptor 1 expressed in Xenopus laevis oocytes; type: functional, cell-based, Oocyte
Sequence of P2X purinoceptor 1 (P47824 whole entry, looked up): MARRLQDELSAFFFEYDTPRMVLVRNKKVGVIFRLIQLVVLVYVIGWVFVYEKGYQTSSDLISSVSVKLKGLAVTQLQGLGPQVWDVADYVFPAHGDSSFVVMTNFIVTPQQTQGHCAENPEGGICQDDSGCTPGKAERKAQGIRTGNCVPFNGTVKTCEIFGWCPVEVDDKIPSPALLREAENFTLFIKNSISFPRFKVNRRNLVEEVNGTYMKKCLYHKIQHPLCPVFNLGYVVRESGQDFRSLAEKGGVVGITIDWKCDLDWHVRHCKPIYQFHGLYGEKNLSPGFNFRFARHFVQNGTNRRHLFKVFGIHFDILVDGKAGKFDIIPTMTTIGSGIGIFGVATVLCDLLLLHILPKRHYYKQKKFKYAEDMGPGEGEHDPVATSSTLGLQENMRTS
How it was run: (§1)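 Two-electrode voltage clamp on Xenopus laevis oocytes expressing recombinant rat or human P2X subtypes, recording receptor-mediated currents. IC50 values came from nonlinear least-squares Hill fits to pooled concentration-inhibition data; mean ± SEM from at least three experiments.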

P2X purinoceptor 2 = biological target: T2, P2X purinoceptor 2 (Rattus norvegicus, UniProt P49653); test: Inhibitory concentration against rat P2X purinoceptor 2 expressed in Xenopus laevis oocytes; type: functional, cell-based, Oocyte; how it was run: as §1
T2 sequence (P49653 whole entry): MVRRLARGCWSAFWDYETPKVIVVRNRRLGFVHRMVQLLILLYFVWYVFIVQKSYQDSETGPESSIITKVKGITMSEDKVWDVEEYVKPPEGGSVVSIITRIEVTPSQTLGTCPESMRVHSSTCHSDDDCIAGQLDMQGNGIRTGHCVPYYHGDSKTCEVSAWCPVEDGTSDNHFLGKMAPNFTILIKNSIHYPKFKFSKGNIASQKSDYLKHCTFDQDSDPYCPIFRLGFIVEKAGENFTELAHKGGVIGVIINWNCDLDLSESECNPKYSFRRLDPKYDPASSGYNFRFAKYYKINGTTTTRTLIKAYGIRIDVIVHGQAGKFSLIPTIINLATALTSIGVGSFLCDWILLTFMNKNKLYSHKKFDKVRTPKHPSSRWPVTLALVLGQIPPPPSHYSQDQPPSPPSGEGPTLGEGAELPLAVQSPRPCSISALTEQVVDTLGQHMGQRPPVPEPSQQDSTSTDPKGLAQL

P2X purinoceptor 3 [2] = biological target: T3, P2X purinoceptor 3 (Rattus norvegicus, UniProt P49654); test: Inhibitory concentration against rat P2X purinoceptor 3 expressed in Xenopus laevis oocytes; type: functional, cell-based, Oocyte; how it was run: as §1
T3 sequence (P49654 whole entry): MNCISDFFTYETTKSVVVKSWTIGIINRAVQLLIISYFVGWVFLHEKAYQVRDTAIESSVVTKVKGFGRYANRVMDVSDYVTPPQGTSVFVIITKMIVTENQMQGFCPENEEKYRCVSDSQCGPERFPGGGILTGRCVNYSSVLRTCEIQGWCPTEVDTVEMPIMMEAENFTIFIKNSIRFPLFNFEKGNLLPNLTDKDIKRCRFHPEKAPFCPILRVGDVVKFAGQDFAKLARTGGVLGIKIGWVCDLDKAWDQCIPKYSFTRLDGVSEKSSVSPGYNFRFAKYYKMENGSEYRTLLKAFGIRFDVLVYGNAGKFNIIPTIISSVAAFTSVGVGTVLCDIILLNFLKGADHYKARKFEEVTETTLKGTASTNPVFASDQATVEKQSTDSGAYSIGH

P2X purinoceptor 3 [3] = biological target: T4, P2X purinoceptor 3 (Homo sapiens, UniProt P56373); test: Inhibitory concentration against human P2X purinoceptor 3 expressed in Xenopus laevis oocytes; type: functional, cell-based, Oocyte; how it was run: as §1
T4 sequence (P56373 whole entry): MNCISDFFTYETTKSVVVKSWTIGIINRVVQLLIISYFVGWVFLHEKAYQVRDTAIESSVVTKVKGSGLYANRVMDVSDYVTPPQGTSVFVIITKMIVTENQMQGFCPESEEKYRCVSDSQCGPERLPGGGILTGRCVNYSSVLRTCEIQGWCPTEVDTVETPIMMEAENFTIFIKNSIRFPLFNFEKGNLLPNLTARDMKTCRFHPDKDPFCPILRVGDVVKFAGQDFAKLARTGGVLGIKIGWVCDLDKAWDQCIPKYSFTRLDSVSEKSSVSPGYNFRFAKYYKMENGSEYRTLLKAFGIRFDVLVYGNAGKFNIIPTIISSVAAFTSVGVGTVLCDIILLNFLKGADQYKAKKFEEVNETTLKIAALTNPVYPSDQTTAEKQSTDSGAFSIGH

P2Y purinoceptor 11 = biological target: T5, P2Y purinoceptor 11 (Homo sapiens, UniProt Q96G91); test: Inhibitory concentration against P2Y purinoceptor 11 expressed in 1321N1 astrocytoma cells; n=7; type: cell-based
T5 sequence (Q96G91 whole entry): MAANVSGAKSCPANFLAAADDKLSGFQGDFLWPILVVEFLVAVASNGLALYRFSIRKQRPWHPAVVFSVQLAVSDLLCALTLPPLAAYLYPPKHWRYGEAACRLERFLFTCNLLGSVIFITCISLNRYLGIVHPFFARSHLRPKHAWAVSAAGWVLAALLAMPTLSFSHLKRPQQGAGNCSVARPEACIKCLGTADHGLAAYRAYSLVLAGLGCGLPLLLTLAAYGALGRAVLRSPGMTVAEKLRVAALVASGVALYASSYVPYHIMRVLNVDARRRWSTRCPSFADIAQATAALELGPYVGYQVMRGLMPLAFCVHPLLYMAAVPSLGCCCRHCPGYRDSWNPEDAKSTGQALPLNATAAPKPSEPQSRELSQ
How it was run: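 Human P2Y11 stably expressed in 1321N1 astrocytoma cells (G418 selection), loaded with Oregon Green 488 BAPTA-1/AM (3 µM, 60 min, 25 °C) in Krebs-HEPES. Compound preincubated 30 min at 37 °C before injection of 1 µM ATPγS. Ca2+ fluorescence read at ex 485/em 520 nm for 30 s. IC50 from concentration-inhibition curves; independent experiments each run in triplicate.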

P2Y purinoceptor 2 [4] = biological target: T1, P2Y purinoceptor 2; test: Percent inhibition of agonist-induced calcium mobilization at P2Y purinoceptor 2 recombinantly expressed in human HEK293 cells at 100 uM dose; type: functional, cell-based; conditions: in the assay text read “native in” for “recombinantly expressed in”
How it was run: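 Single 100 µM antagonist dose, preincubated 30 min at 37 °C, in a Ca2+ fluorescence assay (Oregon Green 488 BAPTA-1/AM). Agonists: 31.6 nM 2-MeSADP for native P2Y1 and 3.16 µM UTP for native P2Y2, both in HEK293 cells; 1 µM ATPγS for recombinant P2Y11 in 1321N1 cells. Response expressed as % of agonist control; mean ± SEM, n ≥ 3.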

[5] = biological target: P2X purinoceptor 4 (Rattus norvegicus) (UniProt P51577); test: Inhibitory concentration against rat P2X purinoceptor 4 expressed in Xenopus laevis oocytes
Sequence of P2X purinoceptor 4 (Rattus norvegicus) (P51577 whole entry, looked up): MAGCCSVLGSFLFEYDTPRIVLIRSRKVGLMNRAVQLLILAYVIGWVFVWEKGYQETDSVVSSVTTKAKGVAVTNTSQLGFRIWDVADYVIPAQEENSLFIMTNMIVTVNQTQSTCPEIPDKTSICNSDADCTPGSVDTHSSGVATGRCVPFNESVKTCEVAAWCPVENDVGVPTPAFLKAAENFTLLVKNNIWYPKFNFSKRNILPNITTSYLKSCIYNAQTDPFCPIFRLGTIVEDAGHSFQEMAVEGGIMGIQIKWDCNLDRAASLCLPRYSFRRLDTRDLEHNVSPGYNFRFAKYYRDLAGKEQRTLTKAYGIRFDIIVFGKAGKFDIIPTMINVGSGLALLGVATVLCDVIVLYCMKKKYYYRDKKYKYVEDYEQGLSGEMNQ

[6] = biological target: T6, P2Y purinoceptor 11 (Homo sapiens) (UniProt Q96G91); test: Percent inhibition of agonist-induced calcium mobilization at P2Y purinoceptor 11 recombinantly expressed in human 1321N1 astrocytoma cells at 100 uM dose
T6 sequence (whole entry): T5 sequence (Q96G91 whole entry)

T1 sequence (P41231 whole entry): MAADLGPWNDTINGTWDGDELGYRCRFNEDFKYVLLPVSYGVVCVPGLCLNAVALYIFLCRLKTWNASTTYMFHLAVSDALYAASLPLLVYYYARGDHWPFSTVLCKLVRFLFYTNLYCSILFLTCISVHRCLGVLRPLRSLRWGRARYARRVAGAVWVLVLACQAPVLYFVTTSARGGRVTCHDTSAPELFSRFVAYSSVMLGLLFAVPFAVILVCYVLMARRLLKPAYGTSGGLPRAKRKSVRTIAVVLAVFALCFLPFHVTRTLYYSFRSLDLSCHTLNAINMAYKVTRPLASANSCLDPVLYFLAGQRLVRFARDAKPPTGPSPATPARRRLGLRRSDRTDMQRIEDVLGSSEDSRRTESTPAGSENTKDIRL

IC50 (P2Y purinoceptor 2 [1]): 170000 nM | IC50 (P2X purinoceptor 1): 81.3 nM | IC50 (P2X purinoceptor 2): 138 nM | IC50 (P2X purinoceptor 3 [2]): 776 nM | IC50 (P2X purinoceptor 3 [3]): 355 nM | Ki (P2Y purinoceptor 11): 44.7 nM | inhibition (P2Y purinoceptor 2 [4]): 42.8% | IC50 [5]: > 1000 nM | inhibition [6]: 96.6%
Structure (SMILES): O=C(Nc1cccc(C(=O)Nc2cc(C(=O)Nc3ccc(S(=O)(=O)O)c4cc(S(=O)(=O)O)cc(S(=O)(=O)O)c34)ccc2F)c1)Nc1cccc(C(=O)Nc2cc(C(=O)Nc3ccc(S(=O)(=O)O)c4cc(S(=O)(=O)O)cc(S(=O)(=O)O)c34)ccc2F)c1
